In ChEMBL document CHEMBL3621160, “Pseudosaccharin amines as potent and selective KV1.5 blockers” (Bioorg Med Chem Lett, 2015):

Assays:
[1] = target: Histamine H1 receptor (Homo sapiens) (UniProt P35367); assay: Inhibition of human histamine H1 receptor at 10 uM relative to control
How it was run: (§1)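 Screening panel of over 37 receptors and enzymes relevant to cardiovascular effects or toxicity. Each target was tested at a single concentration of 10 µM, with % activity reported.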

[2] = target: Protein kinase C (PKC) (Rattus norvegicus) (UniProt P05696+P68403+P09216+P63319+P09215+Q64617+Q9WTQ0+P09217); assay: Inhibition of rat PKC at 10 uM relative to control; how it was run: as §1
[3] = organism: Rattus norvegicus; assay: Inhibition of rat N-methyl D-aspartate receptor phencyclidine binding site at 10 uM relative to control
How it was run: (§2)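 Single-concentration screen at 10 µM across a panel of over 37 receptors and enzymes linked to cardiovascular effects or toxicity. Read-out is percent activity.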

[4] = target: Adrenergic receptor alpha-2 (Rattus norvegicus) (UniProt P22086+P19328+P22909); assay: Inhibition of rat alpha-2 adrenergic receptor at 10 uM relative to control; how it was run: as §1
[5] = target: Histamine H2 receptor (Homo sapiens) (UniProt P25021); assay: Inhibition of human histamine H2 receptor at 10 uM relative to control; how it was run: as §1
[6] = target: 5-hydroxytryptamine receptor 1B (Rattus norvegicus) (UniProt P28564); assay: Inhibition of rat 5HT-1B receptor at 10 uM relative to control; how it was run: as §1
[7] = target: Progesterone receptor (Homo sapiens) (UniProt P06401); assay: Inhibition of human progesterone B receptor at 10 uM relative to control; how it was run: as §1
[8] = target: Androgen receptor (Rattus norvegicus) (UniProt P15207); assay: Inhibition of rat testosterone receptor at 10 uM relative to control; how it was run: as §1
[9] = organism: Homo sapiens; assay: Inhibition of human nicotinic acetylcholine receptor at 10 uM relative to control; how it was run: as §2
[10] = target: Sodium-dependent dopamine transporter (Homo sapiens) (UniProt Q01959); assay: Inhibition of human DAT at 10 uM relative to control; how it was run: as §1
[11] = target: MAO-B (Homo sapiens, UniProt P27338); assay: Inhibition of human MAOB at 10 uM relative to control; how it was run: as §1
[12] = target: Sodium-dependent noradrenaline transporter (Homo sapiens) (UniProt P23975); assay: Inhibition of human NET at 10 uM relative to control; how it was run: as §1
[13] = target: 5-hydroxytryptamine receptor 2B (Homo sapiens) (UniProt P41595); assay: Inhibition of human 5HT-2B receptor at 10 uM relative to control; how it was run: as §1
[14] = target: Carnitine O-palmitoyltransferase 1, liver isoform (Rattus norvegicus) (UniProt P32198); assay: Inhibition of rat carnitine palmitoyltransferase-1 at 10 uM relative to control; how it was run: as §1
[15] = target: Adrenergic receptor alpha-1 (Rattus norvegicus) (UniProt P15823+P23944+P43140); assay: Inhibition of rat alpha-1 adrenergic receptor at 10 uM relative to control; how it was run: as §1
[16] = target: Phosphodiesterase 3 (Homo sapiens) (UniProt Q14432+Q13370); assay: Inhibition of human PDE3 at 10 uM relative to control; format: protein assay
[17] = target: Estrogen receptor (Homo sapiens) (UniProt P03372); assay: Inhibition of human ER-alpha at 10 uM relative to control; how it was run: as §1
[18] = target: Potassium voltage-gated channel subfamily A member 5 (Homo sapiens, UniProt P22460); assay: Inhibition of human KV1.5 expressed in mouse L929 cells assessed as decrease in ultrarapid potassium current amplitude; format: cell-based
How it was run: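 Potassium current block was measured in mouse fibroblast L929 cells expressing human KV1.5. IC50 values are means of 2-4 experiments.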

[19] = Metabolic stability in human liver microsomes assessed as compound remaining at 3 uM after 10 mins; format: ADME; conditions: read-out: Stability
How it was run: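 Parent compound at 3 µM was incubated 10 min in human, rat or mouse liver microsomes with appropriate co-factors. Read-out is percent of parent remaining.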

[20] = organism: Homo sapiens; assay: Inhibition of calcium channel (unknown origin) at 10 uM relative to control
How it was run: (§3)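 Calcium (ICa) and sodium (INa) currents were measured as percent inhibition at a single concentration of 10 µM. Values are means of 2-4 experiments.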

[21] = organism: Homo sapiens; assay: Inhibition of sodium channel (unknown origin) at 10 uM relative to control; how it was run: as §3
[22] = target: hERG (KCNH2) (Homo sapiens, UniProt Q12809); assay: Inhibition of human ERG at 10 uM relative to control; how it was run: as §1
[23] = Cmax in rat at 2 mg/kg administered as intra-arterial infusion for 10 mins and 5 mg/kg, po; format: ADME, organism-based; parameters: route oral; conditions: in vivo
How it was run: (§4)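 Rats (3 per compound) received intra-arterial infusion over 10 min or oral gavage. Vehicle for both routes was 40% PEG 400, 40% water and 20% ethanol. Values are means of 3 animals.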

[24] = Clearance in rat at 2 mg/kg administered as intra-arterial infusion for 10 mins and 5 mg/kg, po; format: ADME, organism-based; conditions: in vivo, iv; how it was run: as §4
[25] = Oral bioavailability in rat at 5 mg/kg; format: ADME, organism-based; conditions: in vivo; how it was run: as §4
[26] = organism: Rattus norvegicus; assay: Inhibition of rat muscarinic acetylcholine receptor at 10 uM relative to control; how it was run: as §2
[27] = tested on: Rattus norvegicus; assay: Induction of QT interval prolongation in rat at 3 mg/kg, iv administered as infusion for 5 mins by ECG analysis; format: functional
How it was run: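 Rats were dosed at 3 mg/Kg. Block of IKur was read as the percent change in the ECG QT interval; mean blood pressure and plasma concentration were recorded alongside. Values are means of 2-4 experiments.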

[28] = tested on: Rattus norvegicus; assay: Toxicity in rat assessed as increase in blood pressure at 3 mg/kg, iv administered as infusion for 5 mins; format: organism-based; conditions: in vivo
How it was run: (§5)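 Rats were dosed at 3 mg/Kg. QT interval on ECG, mean blood pressure (% change) and plasma concentration were measured. Values are means of 2-4 experiments.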

[29] = Plasma concentration in rat at 3 mg/kg, iv administered as infusion for 5 mins; format: ADME, organism-based; how it was run: as §5
[30] = organism: Oryctolagus cuniculus; assay: Induction of […] effective refractory period prolongation in rabbit; format: functional
How it was run: (§6)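 Rabbits were dosed at 0.3, 1.0 and 3.0 mg/Kg. Effective refractory period was measured in atrium and ventricle, and blood pressure was recorded. The plasma concentration giving 20% atrial ERP prolongation (EC20) was calculated.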

[31] = Cmax in rabbit at 0.3 to 3 mg/kg; format: ADME, organism-based, Oryctolagus cuniculus; conditions: in vivo; how it was run: as §6
[32] = target: Somatostatin receptor type 2 (Homo sapiens) (UniProt P30874); assay: Inhibition of human SS2 receptor at 10 uM relative to control; how it was run: as §1
[33] = target: Adrenergic receptor beta (Rattus norvegicus) (UniProt P18090+P10608+P26255); assay: Inhibition of rat beta adrenergic receptor at 10 uM relative to control; how it was run: as §1
[34] = target: D(2) dopamine receptor (Homo sapiens) (UniProt P14416); assay: Inhibition of human dopamine D2S receptor at 10 uM relative to control; how it was run: as §1
[35] = target: 5-hydroxytryptamine receptor 4 (Cavia porcellus) (UniProt O70528); assay: Inhibition of guinea pig 5-HT4 receptor at 10 uM relative to control; how it was run: as §1
[36] = organism: Rattus norvegicus; assay: Inhibition of rat GABAA central-type benzodiazepine receptor at 10 uM relative to control; how it was run: as §2
[37] = organism: Rattus norvegicus; assay: Inhibition of rat opioid receptor at 10 uM relative to control; how it was run: as §2

Chain of Somatostatin receptor type 2 (Homo sapiens) (P30874 whole entry): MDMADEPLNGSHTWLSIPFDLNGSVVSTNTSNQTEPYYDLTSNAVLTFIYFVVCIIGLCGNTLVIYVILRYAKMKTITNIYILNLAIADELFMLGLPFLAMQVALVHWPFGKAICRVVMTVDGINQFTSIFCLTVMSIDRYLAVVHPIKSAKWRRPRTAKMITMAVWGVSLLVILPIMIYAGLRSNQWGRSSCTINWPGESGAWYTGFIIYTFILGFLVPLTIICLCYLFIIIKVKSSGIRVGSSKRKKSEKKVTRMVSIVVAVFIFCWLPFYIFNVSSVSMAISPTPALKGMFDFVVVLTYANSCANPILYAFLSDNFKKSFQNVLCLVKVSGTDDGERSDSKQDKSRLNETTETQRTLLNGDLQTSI
Chain of hERG (KCNH2) (Q12809 whole entry, the tested form may be a part): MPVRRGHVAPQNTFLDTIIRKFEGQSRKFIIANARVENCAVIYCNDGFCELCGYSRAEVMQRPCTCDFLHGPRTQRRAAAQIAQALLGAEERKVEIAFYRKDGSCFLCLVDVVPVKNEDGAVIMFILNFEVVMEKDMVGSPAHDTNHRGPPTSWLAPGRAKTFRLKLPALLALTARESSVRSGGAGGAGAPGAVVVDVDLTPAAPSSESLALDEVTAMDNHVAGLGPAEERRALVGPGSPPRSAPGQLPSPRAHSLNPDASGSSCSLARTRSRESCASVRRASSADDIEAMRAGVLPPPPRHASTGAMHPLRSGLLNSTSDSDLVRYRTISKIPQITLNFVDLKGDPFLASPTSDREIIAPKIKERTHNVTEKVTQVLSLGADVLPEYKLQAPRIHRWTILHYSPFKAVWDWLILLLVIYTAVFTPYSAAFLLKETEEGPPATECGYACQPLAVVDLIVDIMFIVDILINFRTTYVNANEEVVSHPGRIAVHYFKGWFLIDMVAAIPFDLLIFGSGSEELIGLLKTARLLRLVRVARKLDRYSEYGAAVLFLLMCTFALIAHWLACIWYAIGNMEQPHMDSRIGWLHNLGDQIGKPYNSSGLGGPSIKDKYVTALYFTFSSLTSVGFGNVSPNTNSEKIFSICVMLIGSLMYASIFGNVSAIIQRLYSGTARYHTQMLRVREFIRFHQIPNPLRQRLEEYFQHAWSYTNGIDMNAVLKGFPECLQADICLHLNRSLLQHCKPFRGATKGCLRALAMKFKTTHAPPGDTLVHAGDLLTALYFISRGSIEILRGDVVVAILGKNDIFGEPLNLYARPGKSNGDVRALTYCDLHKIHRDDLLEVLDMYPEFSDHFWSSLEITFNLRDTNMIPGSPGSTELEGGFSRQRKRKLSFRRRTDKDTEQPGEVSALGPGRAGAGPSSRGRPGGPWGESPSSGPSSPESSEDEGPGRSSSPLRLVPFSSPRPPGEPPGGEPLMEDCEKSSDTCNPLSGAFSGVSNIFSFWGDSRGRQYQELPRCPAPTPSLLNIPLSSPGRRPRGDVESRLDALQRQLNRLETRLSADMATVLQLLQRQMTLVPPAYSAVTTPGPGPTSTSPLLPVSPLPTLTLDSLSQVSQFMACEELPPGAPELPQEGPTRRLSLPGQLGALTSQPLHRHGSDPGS
Chain of 5-hydroxytryptamine receptor 4 (Cavia porcellus) (O70528 whole entry): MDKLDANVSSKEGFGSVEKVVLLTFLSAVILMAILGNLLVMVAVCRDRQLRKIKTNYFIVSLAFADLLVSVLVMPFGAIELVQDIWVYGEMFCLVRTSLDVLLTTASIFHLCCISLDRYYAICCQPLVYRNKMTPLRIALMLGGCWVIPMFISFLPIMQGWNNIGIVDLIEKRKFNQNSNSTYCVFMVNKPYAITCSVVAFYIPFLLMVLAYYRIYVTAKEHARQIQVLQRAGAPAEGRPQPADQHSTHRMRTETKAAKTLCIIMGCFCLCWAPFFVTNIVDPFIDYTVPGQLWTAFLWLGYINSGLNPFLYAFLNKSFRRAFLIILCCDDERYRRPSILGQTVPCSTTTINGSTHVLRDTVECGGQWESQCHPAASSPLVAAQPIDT
Chain of 5-hydroxytryptamine receptor 1B (Rattus norvegicus) (P28564 whole entry): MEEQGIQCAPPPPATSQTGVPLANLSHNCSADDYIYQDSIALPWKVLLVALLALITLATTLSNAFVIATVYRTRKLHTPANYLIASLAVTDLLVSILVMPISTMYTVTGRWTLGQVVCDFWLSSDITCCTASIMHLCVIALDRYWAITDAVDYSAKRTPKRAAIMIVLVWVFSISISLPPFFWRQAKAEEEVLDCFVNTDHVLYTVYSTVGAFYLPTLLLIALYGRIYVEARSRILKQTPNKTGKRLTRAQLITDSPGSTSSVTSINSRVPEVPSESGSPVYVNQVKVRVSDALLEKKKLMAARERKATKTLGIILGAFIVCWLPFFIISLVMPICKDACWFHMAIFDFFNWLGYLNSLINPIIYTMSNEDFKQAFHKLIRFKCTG
Chain of Potassium voltage-gated channel subfamily A member 5 (P22460 whole entry): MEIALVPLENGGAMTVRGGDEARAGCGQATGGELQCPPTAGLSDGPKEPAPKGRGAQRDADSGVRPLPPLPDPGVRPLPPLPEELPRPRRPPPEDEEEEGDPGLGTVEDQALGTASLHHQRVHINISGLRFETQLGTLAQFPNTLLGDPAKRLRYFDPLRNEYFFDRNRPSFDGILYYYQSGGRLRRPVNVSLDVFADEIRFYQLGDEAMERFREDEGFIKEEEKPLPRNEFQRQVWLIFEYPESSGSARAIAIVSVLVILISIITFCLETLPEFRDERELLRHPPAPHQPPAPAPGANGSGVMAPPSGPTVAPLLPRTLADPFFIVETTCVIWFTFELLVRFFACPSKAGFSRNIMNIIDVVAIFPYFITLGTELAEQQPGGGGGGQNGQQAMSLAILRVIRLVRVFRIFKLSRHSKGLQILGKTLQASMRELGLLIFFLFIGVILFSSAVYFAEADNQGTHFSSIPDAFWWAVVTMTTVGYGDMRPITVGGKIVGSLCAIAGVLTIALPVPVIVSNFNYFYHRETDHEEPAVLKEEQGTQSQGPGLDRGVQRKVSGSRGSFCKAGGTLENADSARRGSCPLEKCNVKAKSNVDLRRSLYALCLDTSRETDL
Chain of Carnitine O-palmitoyltransferase 1, liver isoform (Rattus norvegicus) (P32198 whole entry, canonical isoform): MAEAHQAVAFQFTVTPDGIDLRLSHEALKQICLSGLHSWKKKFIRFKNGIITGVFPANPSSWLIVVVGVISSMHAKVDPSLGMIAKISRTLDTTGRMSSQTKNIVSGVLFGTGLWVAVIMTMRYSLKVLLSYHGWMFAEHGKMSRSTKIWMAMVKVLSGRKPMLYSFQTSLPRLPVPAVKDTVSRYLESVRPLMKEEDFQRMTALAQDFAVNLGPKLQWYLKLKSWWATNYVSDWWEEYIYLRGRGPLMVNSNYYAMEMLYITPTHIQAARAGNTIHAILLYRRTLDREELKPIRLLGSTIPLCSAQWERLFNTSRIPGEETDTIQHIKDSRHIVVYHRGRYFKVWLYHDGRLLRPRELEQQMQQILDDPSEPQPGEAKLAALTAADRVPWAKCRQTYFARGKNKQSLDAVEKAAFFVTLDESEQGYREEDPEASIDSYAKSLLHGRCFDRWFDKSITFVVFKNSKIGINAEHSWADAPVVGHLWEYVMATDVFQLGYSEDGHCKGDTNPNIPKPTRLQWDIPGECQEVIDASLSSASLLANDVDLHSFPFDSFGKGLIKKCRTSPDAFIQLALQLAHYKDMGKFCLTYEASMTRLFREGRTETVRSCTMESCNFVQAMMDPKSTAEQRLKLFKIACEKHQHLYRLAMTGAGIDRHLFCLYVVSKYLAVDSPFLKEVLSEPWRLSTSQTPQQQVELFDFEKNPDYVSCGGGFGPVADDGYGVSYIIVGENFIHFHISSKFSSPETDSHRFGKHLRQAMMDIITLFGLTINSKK
Chain of Sodium-dependent dopamine transporter (Homo sapiens) (Q01959 whole entry): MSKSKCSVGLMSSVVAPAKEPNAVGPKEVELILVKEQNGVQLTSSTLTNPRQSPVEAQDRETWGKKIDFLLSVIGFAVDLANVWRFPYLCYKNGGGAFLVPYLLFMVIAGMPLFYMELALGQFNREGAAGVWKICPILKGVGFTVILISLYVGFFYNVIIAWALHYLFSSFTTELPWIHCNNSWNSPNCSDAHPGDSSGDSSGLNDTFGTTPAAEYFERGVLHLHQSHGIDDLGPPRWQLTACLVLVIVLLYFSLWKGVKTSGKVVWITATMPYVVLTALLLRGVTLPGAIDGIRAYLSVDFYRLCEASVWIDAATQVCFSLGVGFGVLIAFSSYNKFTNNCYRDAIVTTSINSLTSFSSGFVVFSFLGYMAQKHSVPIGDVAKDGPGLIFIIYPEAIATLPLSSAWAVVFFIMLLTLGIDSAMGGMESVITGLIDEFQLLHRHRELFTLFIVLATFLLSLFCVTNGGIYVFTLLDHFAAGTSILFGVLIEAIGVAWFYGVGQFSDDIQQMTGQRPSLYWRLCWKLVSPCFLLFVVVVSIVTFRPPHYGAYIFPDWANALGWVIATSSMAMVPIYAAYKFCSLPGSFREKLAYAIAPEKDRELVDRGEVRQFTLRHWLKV
Chain of 5-hydroxytryptamine receptor 2B (Homo sapiens) (P41595 whole entry, canonical isoform): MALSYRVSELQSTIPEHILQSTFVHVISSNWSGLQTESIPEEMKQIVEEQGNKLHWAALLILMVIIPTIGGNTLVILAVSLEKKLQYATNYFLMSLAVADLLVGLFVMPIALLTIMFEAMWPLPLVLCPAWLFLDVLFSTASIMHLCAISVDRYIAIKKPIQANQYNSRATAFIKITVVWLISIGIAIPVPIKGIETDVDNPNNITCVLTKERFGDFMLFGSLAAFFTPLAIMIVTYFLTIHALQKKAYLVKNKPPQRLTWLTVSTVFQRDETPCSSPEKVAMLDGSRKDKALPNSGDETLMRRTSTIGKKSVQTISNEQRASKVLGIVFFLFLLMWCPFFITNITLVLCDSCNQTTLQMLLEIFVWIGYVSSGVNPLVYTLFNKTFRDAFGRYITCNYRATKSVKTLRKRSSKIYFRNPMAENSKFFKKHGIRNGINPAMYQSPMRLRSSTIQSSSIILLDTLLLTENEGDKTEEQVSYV

| SMILES | inhibition [1] [%] | inhibition [2] [%] | inhibition [3] [%] | inhibition [4] [%] | inhibition [5] [%] | inhibition [6] [%] | inhibition [7] [%] | inhibition [8] [%] | inhibition [9] [%] | inhibition [10] [%] | inhibition at 10 µM [11] [%] | inhibition [12] [%] | inhibition [13] [%] | inhibition [14] [%] | inhibition [15] [%] | inhibition [16] [%] | inhibition [17] [%] | IC50 [18] [nM] | remaining at 10 min, 3 µM [19] [%] | inhibition [20] [%] | other results |
| --- | --- | --- | --- | --- | --- | --- | --- | --- | --- | --- | --- | --- | --- | --- | --- | --- | --- | --- | --- | --- | --- |
| COc1cccc2c1C(NC[C@]1(c3ccccc3)CC[C@H](O)CC1)=NS2(=O)=O | 19 | 9 | -6 | -6 | 19 | 42 | 6 | 2 | 12 | 18 | 3 | 8 | 2 | 4 | 13 | 53 | -1 | 34 | 90 | 14 | inhibition [21]: 27%; inhibition at 10 µM [22]: 54%; Cmax [23]: 1.7 µM; clearance [24]: 27 mL/min/kg; bioavailability [25]: 34%; inhibition [26]: 24%; Activity [27]: 66%; Activity [28]: 13%; concentration at 5 min [29]: 153 µM; EC20 [30]: 600 nM; Cmax [31]: 6.1 µM; inhibition [32]: 4%; inhibition [33]: -4%; inhibition [34]: 4%; inhibition [35]: 5%; inhibition [36]: 29%; inhibition [37]: 23% |
| COc1cccc2c1C(NC[C@]1(c3ccccc3)CC[C@H](NC(=O)OC(C)C)CC1)=NS2(=O)=O | 13 | 29 | 2 | -2 | 19 | 23 | 10 | 20 | 10 | 37 | 9 | 6 | 27 | 0 | -6 | 15 | 4 | 52 | 85 | 41 | inhibition [21]: 14%; inhibition at 10 µM [22]: 68%; Cmax [23]: 0.93 µM; clearance [24]: 9.4 mL/min/kg; bioavailability [25]: 7.2%; inhibition [26]: 15%; Activity [27]: 68%; Activity [28]: 44%; concentration at 5 min [29]: 38 µM; EC20 [30]: <700 nM; Cmax [31]: 4.7 µM; inhibition [32]: 6%; inhibition [33]: 0%; inhibition [34]: -2%; inhibition [35]: 25%; inhibition [36]: 2%; inhibition [37]: 64% |
